Drawing on paper PMC9476207 (ACS Omega, 2022), this text covers activity for six molecules.

Holding throughout (assay): NCI-60 single-dose antiproliferative screen
Common to all, as to format: cell-based

The test system of experiment [1] is CCRF-CEM. The following applies: Homo sapiens, 48 h, read-out: growth percent. The method, boiled down: (§1)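 NCI-60 protocol. Lines were grown in RPMI 1640 with 5% FBS and 2 mM L-glutamine, plated and incubated 24 h at 37 °C; time-zero plates were TCA-fixed. The test compound was dissolved in DMSO, diluted in medium with 50 μg/mL gentamicin and given once at a final 10^-5 M (DMSO control) for 48 h. Cells were fixed with cold TCA (1 h, 4 °C) and stained with 0.4% SRB in 1% acetic acid for 10 min. Dye was dissolved in 10 mM Trizma base and read at 515 nm. Growth percent was calculated from time-zero, test and control ODs.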

Experiment [2] relates to K-562. The following applies: Homo sapiens, K562, 48 h, read-out: growth percent. In a few lines:
as §1

For experiment [3], the system named is SR. The following applies: Homo sapiens, 48 h, read-out: growth percent. In a few lines:
(§2)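 Cells grown in RPMI 1640 with 5% FBS and 2 mM L-glutamine, plated and held 24 h at 37 °C; time-zero plates TCA-fixed. DMSO stocks were diluted in gentamicin-containing medium to a final 10^-5 M, with a DMSO-only control. Exposure 48 h, 5% CO2. Adherent cells TCA-fixed 1 h at 4 °C, stained with 0.4% SRB, solubilised in 10 mM Trizma base, read at 515 nm. Growth percent derived from ODtzero, ODtest and ODctrl.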

Experiment [4] deals with A549/ATCC. The following applies: Homo sapiens, A549, 48 h, read-out: growth percent. In a few lines:
as §1

Experiment [5] concerns NCI-H23. The following applies: Homo sapiens, NCI-H23, 48 h, read-out: growth percent. In a few lines:
as §1

Experiment [6] concerns HCC-2998. The following applies: Homo sapiens, HCC 2998, 48 h, read-out: growth percent. In a few lines: as §1
Experiment [7] concerns HT29. The following applies: Homo sapiens, HT-29, 48 h, read-out: growth percent. In a few lines: as §1
The test system of experiment [8] is KM12. The following applies: Homo sapiens, KM12, 48 h, read-out: growth percent. The method, boiled down: as §1
The test system of experiment [9] is SW-620. The following applies: Homo sapiens, SW-620, 48 h, read-out: growth percent. In a few lines:
as §2

For experiment [10], the system named is SF-539. The following applies: Homo sapiens, SF-539, 48 h, read-out: growth percent. The method, boiled down: as §2
For experiment [11], the system named is SNB-75. The following applies: Homo sapiens, SNB-75, 48 h, read-out: growth percent. In a few lines:
as §2

The test system of experiment [12] is SK-MEL-2. The following applies: Homo sapiens, SK-MEL-2, 48 h, read-out: growth percent. In a few lines:
as §2

Experiment [13] deals with SK-MEL-28. The following applies: Homo sapiens, SK-MEL-28, 48 h, read-out: growth percent. In a few lines: as §2
Experiment [14] has as its system UACC-257. The following applies: Homo sapiens, UACC-257, 48 h, read-out: growth percent. In a few lines:
as §2

Experiment [15] has as its system UACC-62. The following applies: Homo sapiens, UACC-62, 48 h, read-out: growth percent. The method, boiled down:
as §2

Experiment [16] deals with IGROV1. The following applies: Homo sapiens, IGROV-1, 48 h, read-out: growth percent. In a few lines: as §1
The test system of experiment [17] is ACHN. The following applies: Homo sapiens, 48 h, read-out: growth percent. In a few lines: as §1
The test system of experiment [18] is MCF-7. The following applies: Homo sapiens, MCF7, 48 h, read-out: growth percent. In a few lines:
as §1

Experiment [19] deals with MDA-MB-231 ATCC. The following applies: Homo sapiens, MDA-MB-231, 48 h, read-out: growth percent. In a few lines:
as §1

The test system of experiment [20] is BT-549. The following applies: Homo sapiens, BT-549, 48 h, read-out: growth percent. The method, boiled down: as §1

For the molecule `COc1cc(CNC(=O)CCCC/C=C/C(C)C)ccc1OCc1cn(-c2ccccc2Cl)nn1` [14c, (E)-N-(4-((1-(2-Chlorophenyl)-1H-1,2,3-triazol-4-yl)methoxy)-3-methoxybenzyl)-8-methylnon-6-enamide], the activity at 10 µM in [1] worked out at 87.9%; in experiment [2] it was 76.8%; in [3], 68.5%; in experiment [4], 84.3%; in experiment [5], 93.6%; in [6], 110%. Besides, the activity at 10 µM was 98.2% in [7]; 97.7% in [8]; 100% in experiment [9]; 104% in experiment [10]; 87.3% in [11]; 91% in experiment [12]. The activity at 10 µM in [13] stood at 106%; in experiment [14] it was 87.9%; in experiment [15] it was 73.3%; in experiment [16] it was 98.8%; in experiment [17] it was 74.1%; in experiment [18], 97.2%. Also, the activity at 10 µM in [19] came to 80.8%; in experiment [20], 90.8%.
For the molecule `COc1cc(CNC(=O)CCCC/C=C/C(C)C)ccc1OCc1cn(-c2ccc(C)cc2)nn1` [14n, (E)-N-(3-Methoxy-4-((1-(p-tolyl)-1H-1,2,3-triazol-4-yl)methoxy)benzyl)-8-methylnon-6-enamide], the activity at 10 µM in [1] worked out at 87.3%; in experiment [2] it was 80%; in experiment [3], 75.5%; in experiment [4], 84%; in experiment [5], 87.9%; in experiment [6] it was 108%. Also, the activity at 10 µM in experiment [7] came out at 100%; in [8], 96%; in experiment [9], 102%; in experiment [10], 100%; in experiment [11], 99.5%; in experiment [12], 91.9%. Besides, the activity at 10 µM in [13] amounted to 114%; in experiment [14], 88.2%; in experiment [15], 70.2%; in [16], 98.5%; in experiment [17], 72%; in experiment [18] it was 96.3%. Moreover, the activity at 10 µM in experiment [19] came to 72.2%; in experiment [20], 105%.
In the case of `COc1cc(CNC(=O)CCCC/C=C/C(C)C)ccc1OCc1cn(-c2ccc(Cl)cc2)nn1` [14a, (E)-N-(4-((1-(4-Chlorophenyl)-1H-1,2,3-triazol-4-yl)methoxy)-3-methoxybenzyl)-8-methylnon-6-enamide], the activity at 10 µM in [1] came to 72.4%; in experiment [2], 66.7%; in [3] it was 73.5%; in experiment [4] it was 85.3%; in experiment [5] it was 78.7%; in experiment [6], 113%. For the same molecule, the activity at 10 µM in experiment [7] is 88.4%; in experiment [8], 95.6%; in experiment [9] it was 88.7%; in experiment [10], 87.1%; in [11], 76.4%; in [12], 102%. For the same molecule, the activity at 10 µM in [13] was 106%; in experiment [14], 91.6%; in experiment [15] it was 67.8%; in experiment [16] it was 93.4%; in experiment [17] it was 59.7%; in experiment [18], 84.9%. Also, the activity at 10 µM in [19] was 79.5%; in experiment [20], 86.8%.
With `COc1cc(CNC(=O)CCCC/C=C/C(C)C)ccc1OCc1cn(-c2cccc([N+](=O)[O-])c2)nn1` [14f, (E)-N-(3-Methoxy-4-((1-(3-nitrophenyl)-1H-1,2,3-triazol-4-yl)methoxy)benzyl)-8-methylnon-6-enamide], the activity at 10 µM stood at 90.2% in [1]; 81.5% in [2]; 78.4% in [3]; 92% in [4]; 88% in experiment [5]; 101% in experiment [6]. Besides, the activity at 10 µM was found to be 88.9% in [7]; 91.2% in experiment [8]; 97.4% in experiment [9]; 94.4% in [10]; 92% in experiment [11]; 88.4% in [12]. Also, the activity at 10 µM came to 106% in experiment [13]; 94.4% in experiment [14]; 70% in [15]; 89.4% in [16]; 78.9% in experiment [17]; 74.1% in [18]. The results for the activity at 10 µM in experiment [19] and in experiment [20] were 88.4% and 96.3%, respectively.
Take `COc1cc(CNC(=O)CCCC/C=C/C(C)C)ccc1OCc1cn(-c2ccccc2F)nn1` [14i, (E)-N-(4-((1-(2-Fluorophenyl)-1H-1,2,3-triazol-4-yl)methoxy)-3-methoxybenzyl)-8-methylnon-6-enamide]: the activity at 10 µM in experiment [1] amounted to 88.6%; in [2], 82.3%; in experiment [3], 81.5%; in experiment [4] it was 91.3%; in experiment [5] it was 95.3%; in experiment [6], 97.2%. In addition, the activity at 10 µM was found to be 107% in experiment [7]; 98.9% in experiment [8]; 98.1% in [9]; 105% in experiment [10]; 88.1% in experiment [11]; 106% in [12]. Also, the activity at 10 µM is 107% in experiment [13]; 95% in experiment [14]; 76.2% in [15]; 101% in experiment [16]; 83% in [17]; 97.1% in experiment [18]. Further, the activity at 10 µM in [19] amounted to 78.7%; in [20] it was 89.2%.
`COc1cc(CNC(=O)CCCC/C=C/C(C)C)ccc1OCc1cn(-c2ccc(F)cc2)nn1` [14h, (E)-N-(4-((1-(4-Fluorophenyl)-1H-1,2,3-triazol-4-yl)methoxy)-3-methoxybenzyl)-8-methylnon-6-enamide]: the activity at 10 µM was found to be 79.7% in experiment [1]; 68.7% in [2]; 76.7% in experiment [3]; 84.3% in experiment [4]; 81.4% in experiment [5]; 110% in experiment [6]. Further, the activity at 10 µM in experiment [7] came out at 106%; in experiment [8], 94.5%; in [9] it was 91%; in [10], 92.2%; in experiment [11], 83.5%; in experiment [12], 111%. Also, the activity at 10 µM in [13] was 102%; in [14] it was 90.2%; in experiment [15], 71.9%; in experiment [16] it was 97%; in [17], 81.2%; in experiment [18], 89.3%. Moreover, the activity at 10 µM in experiment [19] was determined as 69.1%; in experiment [20], 91%.
